In paper PMC3833035 (Blood, 2011):
Entries after “also recorded” stand apart in the source; their conditions may differ. No end group written: not given here.

How the values were obtained:
[1] = tested on: recombinant or affinity purified human VAP-1; assay: Surface plasmon resonance; assay type: binding
[2] = tested on: VAP-1 (wild type mice bearing melanoma xenografts); assay type: in vivo, mouse
Method in brief: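 Wild-type mice received B16 melanoma cells in the neck area and were used 11 days later. 68Ga-DOTA-peptide was injected i.v., then dynamic PET ran 60 min (OSEM2D reconstruction). SUV is ROI radioactivity concentration divided by injected activity per body weight, corrected for tail residue. A separate group got 500-fold molar excess of unlabeled peptide co-injected. Blood, urine and organs were then excised, weighed and gamma-counted.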

[3] = tested on: VAP-1 negative knockout mice bearing melanoma xenografts; assay type: in vivo, mouse; conditions: KO 60 min; i.v.; ex vivo; mean ± SD, n = 2
Method in brief: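 VAP-1 knockout mice received B16 melanoma cells in the neck area and were used 11 days later. 68Ga-DOTA-Siglec-9 peptide was given i.v. (7.8 ± 2.3 MBq, as stated for tumor-bearing mice). Blood, urine and organs were excised, weighed and gamma-counted. Uptake is given as SUV: tissue radioactivity concentration divided by injected radioactivity per body weight.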

[4] = tested on: site of inflammation (VAP-1); assay: PET imaging, rats with turpentine-induced sterile inflammation; assay type: in vivo, rat (Sprague-Dawley)
Method in brief: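 Sprague-Dawley rats received turpentine oil s.c. in the upper neck, and 24 h later 68Ga-labelled DOTA test peptide i.v. (18.4 ± 3.1 MBq). A 60 min list-mode PET scan was reconstructed by OSEM3D, with blood sampled during imaging. ROIs covered inflammation, muscle, organs and bladder. SUV was ROI concentration divided by injected activity per body weight, corrected for tail residue. Excised organs were then gamma-counted as SUV; three animals.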

human VAP-1 (KOTG mice) = assay type: in vivo, human (transgene in mouse)
Method in brief: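 Ear inflammation was induced with 4 drops of 5% (w/v) DNCB in acetone on the right ear, one day before imaging. Mice were VAP-1 KO, or KOTG (mouse VAP-1-deficient, with human VAP-1 on endothelium under the Tie-1 promoter). 68Ga-DOTA-peptide was given i.v. (KO 7.4 ± 1.8, KOTG 7.5 ± 3.0 MBq). Dynamic PET ran 30 min (OSEM2D), read as SUV, and was checked by ex vivo gamma counting of excised tissues.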

VAP-1 in melanoma tumor = assay: Digital autoradiography of tumor cryosections; assay type: in vivo, mouse; conditions: i.v. 3.0 ± 0.4 MBq, 15 min
Method in brief: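 B16 melanoma cells were inoculated abdominally, and mice were used 11 days later. Mice received 68Ga-labelled DOTA test peptide i.v. (3.0 ± 0.4 MBq) and were killed after 15 min. Tumour cryosections went to digital autoradiography as PSL/mm2. ROIs covered VAP-1-positive and VAP-1-negative areas, set by anti-mouse VAP-1 staining of adjacent sections. Background was subtracted and values normalised to muscle; four mice, mean ± SD.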

[5] = molecular target: Vascular Adhesion Protein-1 (VAP-1), human, recombinant (human) (UniProt Q16853); assay: SPR
Sequence of UniProt Q16853 (Q16853 whole entry): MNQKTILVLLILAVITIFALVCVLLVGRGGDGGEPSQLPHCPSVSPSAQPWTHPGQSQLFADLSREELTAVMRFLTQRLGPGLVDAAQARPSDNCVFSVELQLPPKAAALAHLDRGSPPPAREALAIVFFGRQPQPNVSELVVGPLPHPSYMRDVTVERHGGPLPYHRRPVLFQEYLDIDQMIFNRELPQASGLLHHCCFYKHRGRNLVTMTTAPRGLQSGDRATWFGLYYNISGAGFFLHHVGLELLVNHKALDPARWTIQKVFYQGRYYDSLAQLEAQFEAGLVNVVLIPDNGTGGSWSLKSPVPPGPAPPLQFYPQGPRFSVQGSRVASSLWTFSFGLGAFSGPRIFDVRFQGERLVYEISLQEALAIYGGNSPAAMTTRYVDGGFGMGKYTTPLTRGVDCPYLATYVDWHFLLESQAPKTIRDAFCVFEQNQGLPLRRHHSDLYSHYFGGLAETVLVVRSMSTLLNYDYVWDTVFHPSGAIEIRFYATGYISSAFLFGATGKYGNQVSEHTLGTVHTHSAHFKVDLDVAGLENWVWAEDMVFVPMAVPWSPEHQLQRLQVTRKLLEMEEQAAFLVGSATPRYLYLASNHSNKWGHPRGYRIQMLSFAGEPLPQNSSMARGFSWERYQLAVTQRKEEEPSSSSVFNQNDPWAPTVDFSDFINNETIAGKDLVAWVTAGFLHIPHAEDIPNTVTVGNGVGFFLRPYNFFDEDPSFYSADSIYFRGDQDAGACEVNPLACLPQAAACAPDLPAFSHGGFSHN

[6] = tested on: Siglec-9 expression on granulocytes; assay: Induction of Siglec-9 expression on granulocytes; assay type: cell-based, human; conditions: FMLP 0.5 and 5 μg/mL, FACS, MFI, n = 4; for Siglec-9 up-regulation on granulocytes, 2 h: TNF-α 10 and 200 U/mL, LPS 10 and 100 ng/mL
Method in brief: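 Leukocytes from four healthy volunteers were prepared by red-cell lysis of whole blood. Treatments were FMLP (0.5 or 5 μg/mL, 5 min or 2 h), TNF-α (10 or 200 U/mL, 2 h) or LPS (10 or 100 ng/mL, 2 h); untreated cells were controls. Cells were stained with anti-Siglec-9 mAb (3G6 as control), then Alexa546 anti-mouse IgG. Granulocytes were gated by FITC-anti-CD66b and read by flow cytometry as MFI minus control-antibody MFI, mean ± SEM.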

[7] = tested on: human granulocyte binding to inflamed synovial vessels; assay: Granulocyte binding to vessels in inflamed synovia; assay type: cell-based; conditions: TNF-α 200 U/mL, 2 h; granulocytes from three donors
Method in brief: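 Percoll-purified granulocytes from three donors were incubated 2 h with TNF-α (200 U/mL) or left untreated. They were then pre-treated 30 min with anti-Siglec-9 or control antibodies. Cells were bound to frozen sections of inflamed human synovium under rotation for 30 min, then glutaraldehyde-fixed. Vessel-bound cells were counted and expressed as % of control-mAb binding (100%), mean ± SEM.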

VAP-1 = conditions: tyrosine 471 of VAP-1 and Arg293 in Siglec-10; ref [6]; cited from earlier work
mouse VAP-1 = assay: Adhesion of CHO-Siglec-E cells to CHO cells transfected with mouse VAP-1; assay type: cell-based; conditions: CHO-Siglec-E or mock; Supplemental Figure 1
Method in brief: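 CHO cells expressing mouse VAP-1, or mock CHO, were grown to confluence in 96-well plates and blocked with PBS/1% BSA. CFSE-labelled CHO-Siglec-E cells (2 × 10^5) were added for 30 min at 37°C. After nine washes, adherence was read by fluorometer, and the wells were imaged by microscope.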

[8] = WT 60 min, i.v., ex vivo, mean ± SD, n = 3

Question: For CARLSLSWRGLTLCPS [wild type peptide], which “binding to recombinant VAP-1 (SPR)” value ([1]; Biacore X, CM5 chip, immobilized VAP-1, wild type peptide at 0-400 μM) is on record?
Answer: bound to recombinant VAP-1

Question: Which “uptake in kidney (SUV), WT” value [2, 8] does the source give for CARLSLSWRGLTLCPSK [^68Ga-DOTA-peptide] here?
Answer: 5.10 ± 0.86 standardized uptake values

Question: What about the “uptake in liver (SUV), WT” value [2, 8] of the same molecule?
Answer: 1.82 ± 0.25 standardized uptake values

Question: What about the “uptake in lung (SUV), WT” value [2, 8] of the same molecule?
Answer: 0.69 ± 0.21 standardized uptake values

Question: What about the “uptake in muscle (SUV), WT” value [2, 8] of the same molecule?
Answer: 0.21 ± 0.07 standardized uptake values

Question: And the “uptake in small intestine (SUV), WT” value [2, 8]?
Answer: 0.59 ± 0.16 standardized uptake values

Question: What about the “uptake in tumour (SUV), WT” value [2, 8] of the same molecule?
Answer: 0.56 ± 0.12 standardized uptake values

Question: What about the “accumulation at tumor site (PET)” value ([2]; i.v. 7.8 ± 2.3 MBq, B16 melanoma, wild type mice) of the same molecule?
Answer: accumulated at the tumor site

Question: And the “uptake in blood (SUV), KO” value [3]?
Answer: 0.25 ± 0.01 standardized uptake values

Question: What about the “uptake in kidney (SUV), KO” value [3] of the same molecule?
Answer: 7.78 ± 1.47 standardized uptake values

Question: And the “uptake in liver (SUV), KO” value [3]?
Answer: 0.97 ± 0.07 standardized uptake values

Question: And the “uptake in muscle (SUV), KO” value [3]?
Answer: 0.04 ± 0.01 standardized uptake values

Question: And the “uptake in small intestine (SUV), KO” value [3]?
Answer: 0.08 ± 0.01 standardized uptake values

Question: What about the “uptake in tumour (SUV), KO” value [3] of the same molecule?
Answer: 0.20 ± 0.02 standardized uptake values

Question: And the “accumulation at sites of inflammation vs muscle (PET)” value ([4]; i.v. 18.4 ± 3.1 MBq, 5-10 min, 24 h after turpentine, rat)?
Answer: quickly and preferentially accumulated at the sites of inflammation (5-10 min) in comparison to the muscle; also recorded: clearly seen at the site of inflammation (I) but not in the surrounding muscle

Question: And the elimination route ([4]; i.v., PET)?
Answer: eliminated rapidly via kidneys to the urinary bladder

Question: And the “detection of inflammation in the mouse (PET)” value (human VAP-1 (KOTG mice); DNCB ear skin inflammation, Supplemental Figure 2)?
Answer: able to detect inflammation in the mouse

Question: And the “signals in many organs, KOTG vs KO mice” value (human VAP-1 (KOTG mice); i.v. 7.5 ± 3.0 MBq (KOTG), 7.4 ± 1.8 MBq (KO), Supplemental Table 2)?
Answer: detects human VAP-1 in many organs realized as higher signals than in KO mice

Question: What about the “distribution of radioactivity within tumor” value (VAP-1 in melanoma tumor) of the same molecule?
Answer: radioactivity concentrated in the periphery of the tumor

Question: Which percent reduction of binding against the wild type peptide [5] does the source give for “cyclic Siglec-9-like peptide without Arg284 (P1_noArg284) (from UniProt Q9Y336 283-297)” here?
Answer: 66%

Question: Which percent reduction of binding against the wild type peptide [5] does the source give for “cyclic Siglec-9-like peptide without Arg290 (P1_noArg290) (from UniProt Q9Y336 283-297)” here?
Answer: 42%

Question: What does the source list for “formyl-methyl-leucine-phenylalanine [FMLP]”?
Answer: Siglec-9 up-regulation on granulocytes, 2 h [6]: further up-regulation was seen after 2 h; also recorded: roughly two-fold after 2 h; Siglec-9 up-regulation on granulocytes, 5 min ([6]; 5 min): slightly up-regulated Siglec-9 expression already after 5 min; also recorded: slight up-regulation was already seen after 5 min

Question: For lipopolysaccharide [LPS], which “Siglec-9 up-regulation on granulocytes, 2 h” value [6] is on record?
Answer: significant up-regulation of Siglec-9 after 2 h

Question: For “mutated Siglec-9 peptide: mutated Siglec-9 peptide, in which both arginines were mutated to alanines (CAALSLSWAGLTLCPS; also: cyclic peptide, ring type not given here)”, which “binding to recombinant VAP-1 (SPR), double arginine mutant” value ([1]; both arginines mutated to alanines, data not shown) is on record?
Answer: failed to bind recombinant VAP-1

Question: Which results are given for tumor necrosis factor-α [TNF-α]?
Answer: Siglec-9 up-regulation on granulocytes, 2 h [6]: significant up-regulation of Siglec-9 after 2 h; granulocyte binding to inflamed synovial vasculature after TNF-α [7]: significantly increased granulocyte binding to synovial vasculature

B1: Siglec-10: lymphocyte ligand for VAP-1 (protein, UniProt Q96LC7 17-697, looked up)
Sialic acid-binding Ig-like …: MDGRFWIRVQESVMVPEGLCISVPCSFSYPRQDWTGSTPAYGYWFKAVTETTKGAPVATNHQSREVEMSTRGRFQLTGDPAKGNCSLVIRDAQMQDESQYFFRVERGSYVRYNFMNDGFFLKVTALTQKPDVYIPETLEPGQPVTVICVFNWAFEECPPPSFSWTGAALSSQGTKPTTSHFSVLSFTPRPQDHNTDLTCHVDFSRKGVSAQRTVRLRVAYAPRDLVISISRDNTPALEPQPQGNVPYLEAQKGQFLRLLCAADSQPPATLSWVLQNRVLSSSHPWGPRPLGLELPGVKAGDSGRYTCRAENRLGSQQRALDLSVQYPPENLRVMVSQANRTVLENLGNGTSLPVLEGQSLCLVCVTHSSPPARLSWTQRGQVLSPSQPSDPGVLELPRVQVEHEGEFTCHARHPLGSQHVSLSLSVHYSPKLLGPSCSWEAEGLHCSCSSQASPAPSLRWWLGEELLEGNSSQDSFEVTPSSAGPWANSSLSLHGGLSSGLRLRCEAWNVHGAQSGSILQLPDKKGLISTAFSNGAFLGIGITALLFLCLALIIMKILPKRRTQTETPRPRFSRHSTILDYINVVPTAGPLAQKRNQKATPNSPRTPLPPGAPSPESKKNQKKQYQLPSFPEPKSSTQAPESQESQEELHYATLNFPGVRPRPEARMPKGTQADYAEVKFQ
Question: For B1, which “dependence of Siglec-10/VAP-1 interaction on enzymatic activity” value (VAP-1) is on record?
Answer: completely dependent on the enzymatic activity of VAP-1

B2: Siglec-E: mouse molecule corresponding to human Siglec-9, expressed on CHO cells (protein)
chain: QNPQEVFTLNVERKVVVQEGLCVLVPCNFSYLKKRLTDWTDSDPVHGFWYREGTDRRKDSIVATNNPIRKAVKETRNRFFLLGDPWRNDCSLNIREIRKKDAGLYFFRLERGKTKYNYMWDKMTLVVTALTNTPQILLPETLEAGHPSNLTCSVPWDCGWTAPPIFSWTGTSVSFLSTNTTGSSVLTITPQPQDHGTNLTCQVTLPGTNVSTRMTIRLNVSYAPKNLTVTIYQGADSVSTILKNGSSLPISEGQSLRLICSTDSYPPANLSWSWDNLTLCPSKLSKPGLLELFPVHLKHGGVYTCQAQHALGSQHISLSLSPQSSATLSEMMMGTFVGSGVTALLFLSVCILLLAVRSYRRKPARPAVVAPHPDALKVSVSQNPLVESQADDSSEPLPSILEAAPSSTEEEIHYATLSFHEMKPMNLWGQQDTTTEYSEIKFPQRTAWP
Question: Which “adhesion of Siglec-E cells to mouse VAP-1 cells” value (mouse VAP-1) does the source give for B2 here?
Answer: no VAP-1-Siglec-E mediated adhesion was detected
